Measured values reported in ChEMBL document CHEMBL4346654 (Eur J Med Chem, 2019).
≈ marks a conversion by molar mass, not a printed value.

Columns and labels:
Assay type in all cases: functional
[1] = test system: Staphylococcus aureus; assay: Antibacterial activity against MLS-resistant Staphylococcus aureus PU 32 expressing inducible ermA gene assessed as reduction in microbial growth by CLSI based two-fold broth dilution method
[2] = test system: Streptococcus pneumoniae; assay: Antibacterial activity against erythromycin-susceptible Streptococcus pneumoniae ATCC49619 assessed as reduction in microbial growth by CLSI based two-fold broth dilution method
[3] = test system: Streptococcus pneumoniae; assay: Bactericidal activity against erythromycin-susceptible Streptococcus pneumoniae ATCC49619 pretreated followed by subculture in absence of compound measured after 24 hrs
Summary of the method: (§1)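 Isolates were identified by 16S rDNA sequencing. MIC was determined by CLSI-recommended two-fold broth dilution. For MBC, samples from 1–8 fold MIC were transferred to culture medium and subcultured for 24 h without antibiotic.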

[4] = test system: Haemophilus influenzae; assay: Antibacterial activity against azithromycin-susceptible Haemophilus influenzae ATCC 49247 assessed as reduction in microbial growth by CLSI based two-fold broth dilution method
[5] = test system: Streptococcus pneumoniae; assay: Antibacterial activity against Streptococcus pneumoniae 07P390 expressing constitutive ermB gene assessed as reduction in microbial growth by CLSI based two-fold broth dilution method
[6] = test system: Streptococcus pneumoniae; assay: Antibacterial activity against penicillin-susceptible Streptococcus pneumoniae PU 09 expressing mef gene assessed as reduction in microbial growth by CLSI based two-fold broth dilution method
[7] = test system: Streptococcus pneumoniae; assay: Bactericidal activity against penicillin-susceptible Streptococcus pneumoniae PU 09 expressing mef gene pretreated followed by subculture in absence of compound measured after 24 hrs; summary of the method: as §1
[8] = test system: Streptococcus pneumoniae; assay: Selectivity ratio of MBC to MIC for penicillin-susceptible Streptococcus pneumoniae PU 09 expressing mef gene; summary of the method: as §1
[9] = test system: Streptococcus pneumoniae; assay: Bactericidal activity against Streptococcus pneumoniae 07P390 expressing constitutive ermB gene pretreated followed by subculture in absence of compound measured after 24 hrs; summary of the method: as §1
[10] = test system: Streptococcus pneumoniae; assay: Selectivity ratio of MBC to MIC for Streptococcus pneumoniae 07P390 expressing constitutive ermB gene; summary of the method: as §1
[11] = test system: Haemophilus influenzae; assay: Bactericidal activity against azithromycin-susceptible Haemophilus influenzae ATCC 49247 pretreated followed by subculture in absence of compound measured after 24 hrs; summary of the method: as §1
[12] = test system: Haemophilus influenzae; assay: Selectivity ratio of MBC to MIC for azithromycin-susceptible Haemophilus influenzae ATCC 49247; summary of the method: as §1
[13] = test system: Streptococcus pyogenes; assay: Antibacterial activity against MLS-resistant Streptococcus pyogenes 01-968 expressing inducible ermB gene assessed as reduction in microbial growth by CLSI based two-fold broth dilution method
[14] = test system: Streptococcus pyogenes; assay: Bactericidal activity against MLS-resistant Streptococcus pyogenes 01-968 expressing inducible ermB gene pretreated followed by subculture in absence of compound measured after 24 hrs
Summary of the method: (§2)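 MBC assay. Following MIC determination by CLSI standard two-fold broth dilution, samples at 1–8 fold MIC were transferred to fresh culture medium. They were subcultured for 24 h without antibiotic. Isolates were identified by 16S rDNA sequencing. S. aureus ATCC 29213 was used as a control strain.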

[15] = test system: Streptococcus pyogenes; assay: Selectivity ratio of MBC to MIC for MLS-resistant Streptococcus pyogenes 01-968 expressing inducible ermB gene
Summary of the method: (§3)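 MBC/MIC ratio. MIC was measured by CLSI standard two-fold broth dilution. MBC was measured by transferring samples at 1–8 fold MIC to culture medium and subculturing for 24 h without antibiotic. Isolates were identified by 16S rDNA sequencing.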

[16] = test system: Staphylococcus aureus; assay: Bactericidal activity against MLS/methicillin-resistant Staphylococcus aureus PU 32 expressing inducible ermA gene pretreated followed by subculture in absence of compound measured after 24 hrs; summary of the method: as §2
[17] = test system: Staphylococcus aureus; assay: Selectivity ratio of MBC to MIC for MLS/methicillin-resistant Staphylococcus aureus PU 32 expressing inducible ermA gene; summary of the method: as §3
[18] = test system: Staphylococcus aureus; assay: Antibacterial activity against MLS-resistant Staphylococcus aureus PU 20 expressing constitutive ermC gene assessed as reduction in microbial growth by CLSI based two-fold broth dilution method
[19] = test system: Staphylococcus aureus; assay: Bactericidal activity against MLS-resistant Staphylococcus aureus PU 20 expressing constitutive ermC gene pretreated followed by subculture in absence of compound measured after 24 hrs; summary of the method: as §2
[20] = test system: Streptococcus pyogenes; assay: Antibacterial activity against MLS-resistant Streptococcus pyogenes 12-206 expressing constitutive ermA gene assessed as reduction in microbial growth by CLSI based two-fold broth dilution method
[21] = test system: Streptococcus pyogenes; assay: Bactericidal activity against MLS-resistant Streptococcus pyogenes 12-206 expressing constitutive ermA gene pretreated followed by subculture in absence of compound measured after 24 hrs; summary of the method: as §2
[22] = test system: Streptococcus pyogenes; assay: Selectivity ratio of MBC to MIC for MLS-resistant Streptococcus pyogenes 12-206 expressing constitutive ermA gene; summary of the method: as §3
[23] = test system: Streptococcus pyogenes; assay: Antibacterial activity against Streptococcus pyogenes 12-207 expressing mef gene assessed as reduction in microbial growth by CLSI based two-fold broth dilution method
[24] = test system: Streptococcus pyogenes; assay: Bactericidal activity against Streptococcus pyogenes 12-207 expressing mef gene pretreated followed by subculture in absence of compound measured after 24 hrs; summary of the method: as §1
[25] = test system: Streptococcus pyogenes; assay: Selectivity ratio of MBC to MIC for Streptococcus pyogenes 12-207 expressing mef gene; summary of the method: as §1
[26] = test system: Moraxella catarrhalis; assay: Antibacterial activity against erythromycin-susceptible Moraxella catarrhalis 13L332 assessed as reduction in microbial growth by CLSI based two-fold broth dilution method
[27] = test system: Moraxella catarrhalis; assay: Bactericidal activity against erythromycin-susceptible Moraxella catarrhalis 13L332 pretreated followed by subculture in absence of compound measured after 24 hrs; summary of the method: as §1
[28] = test system: Moraxella catarrhalis; assay: Selectivity ratio of MBC to MIC for erythromycin-susceptible Moraxella catarrhalis 13L332; summary of the method: as §1
[29] = test system: Streptococcus pneumoniae; assay: Selectivity ratio of MBC to MIC for erythromycin-susceptible Streptococcus pneumoniae ATCC49619; summary of the method: as §1

Compound	MIC [1] [µg/mL]	MIC [2] [µg/mL]	MBC [3] [µg/mL]	MIC [4] [µg/mL]	MIC [5] [µg/mL]	MIC [6] [µg/mL]	MBC [7] [µg/mL]	Selectivity ratio [8]	MBC [9] [µg/mL]	Selectivity ratio [10]	MBC [11] [µg/mL]	Selectivity ratio [12]	MIC [13] [µg/mL]	MBC [14] [µg/mL]	Selectivity ratio [15]	MBC [16] [µg/mL]	Selectivity ratio [17]	MIC [18] [µg/mL]	MBC [19] [µg/mL]	MBC [24] [µg/mL]	also measured
CC[C@H]1OC(=O)[C@@](C)(F)C(=O)[C@H](C)[C@@H](O[C@@H]2O[C@H](C)C[C@H](N(C)C)[C@H]2O)[C@](C)(OC)C[C@@H](C)/C(=N\OC/C=C/c2ccc3c(c2)c(=O)c(C(=O)NC)cn3CC)[C@H](C)[C@H]2OC(=O)O[C@@]21C	2	≤ 0.008	≤ 0.008	128	0.25	0.5	0.5 (≈ 0.546 µM)	1	> 2	>8	256 (≈ 280 µM)	2	0.016	> 0.125	>8	> 16	>8	128	> 256	1 (≈ 1.09 µM)	MIC [20]: 1 µg/mL; MBC [21]: > 8 µg/mL; Selectivity ratio [22]: >8; MIC [23]: 0.25 µg/mL; Selectivity ratio [25]: 4; MIC [26]: 8 µg/mL; MBC [27]: 64 µg/mL (≈ 69.9 µM); Selectivity ratio [28]: 8
CC[C@H]1OC(=O)[C@@](C)(F)C(=O)[C@H](C)[C@@H](O[C@@H]2O[C@H](C)C[C@H](N(C)C)[C@H]2O)[C@](C)(OC/C=C/c2ccc3c(c2)c(=O)c(C(=O)NC)cn3CC)C[C@@H](C)/C(=N\OC)[C@H](C)[C@H]2OC(=O)O[C@@]21C	0.25	≤ 0.008	≤ 0.008	256	0.031	0.5	1 (≈ 1.09 µM)	2	> 0.25	>8	> 256	–	≤ 0.002	0.008 (≈ 0.00874 µM)	>=4	> 2	>8	> 256	–	0.25 (≈ 0.273 µM)	MIC [20]: ≤ 0.002 µg/mL; MBC [21]: > 0.016 µg/mL; Selectivity ratio [22]: >8; MIC [23]: 0.062 µg/mL; Selectivity ratio [25]: 4; MIC [26]: 0.5 µg/mL; MBC [27]: 4 µg/mL (≈ 4.37 µM); Selectivity ratio [28]: 8
CC[C@H]1OC(=O)[C@@](C)(F)C(=O)[C@H](C)[C@@H](O[C@@H]2O[C@H](C)C[C@H](N(C)C)[C@H]2O)[C@](C)(OC/C=C/c2ccc3[nH]ccc(=O)c3c2)C[C@@H](C)/C(=N\OC)[C@H](C)[C@H]2OC(=O)O[C@@]21C	1	0.062	0.062 (≈ 0.0747 µM)	8	0.25	2	4 (≈ 4.82 µM)	2	1 (≈ 1.2 µM)	4	16 (≈ 19.3 µM)	2	0.125	1 (≈ 1.2 µM)	8	8 (≈ 9.64 µM)	8	256	> 256	–	Selectivity ratio [29]: 1
CC[C@H]1OC(=O)[C@@](C)(F)C(=O)[C@H](C)[C@@H](O[C@@H]2O[C@H](C)C[C@H](N(C)C)[C@H]2O)[C@](C)(OC/C=C/c2ccc3c(c2)c(=O)c(C(N)=O)cn3CC)C[C@@H](C)/C(=N\OC)[C@H](C)[C@H]2OC(=O)O[C@@]21C	0.25	≤ 0.008	≤ 0.008	64	≤ 0.008	0.25	0.25 (≈ 0.277 µM)	1	> 0.062	>8	128 (≈ 142 µM)	2	≤ 0.002	0.008 (≈ 0.00888 µM)	>=4	> 2	>8	> 256	–	0.25 (≈ 0.277 µM)	MIC [20]: ≤ 0.002 µg/mL; MBC [21]: > 0.016 µg/mL; Selectivity ratio [22]: >8; MIC [23]: 0.062 µg/mL; Selectivity ratio [25]: 4; MIC [26]: 0.5 µg/mL; MBC [27]: > 4 µg/mL; Selectivity ratio [28]: >8
CC[C@H]1OC(=O)[C@@](C)(F)C(=O)[C@H](C)[C@@H](O[C@@H]2O[C@H](C)C[C@H](N(C)C)[C@H]2O)[C@](C)(OC)C[C@@H](C)/C(=N\OCC#Cc2ccc3[nH]ccc(=O)c3c2)[C@H](C)[C@H]2OC(=O)O[C@@]21C	1	0.062	0.125 (≈ 0.151 µM)	16	16	4	4 (≈ 4.83 µM)	1	32 (≈ 38.6 µM)	2	16 (≈ 19.3 µM)	1	≤ 0.008	> 0.062	>8	8 (≈ 9.66 µM)	8	256	> 256	–	Selectivity ratio [29]: 2
CC[C@H]1OC(=O)[C@@](C)(F)C(=O)[C@H](C)[C@@H](O[C@@H]2O[C@H](C)C[C@H](N(C)C)[C@H]2O)[C@](C)(OC/C=C/c2ccc3c(c2)c(=O)c(C(=O)NC)cn3C2CC2)C[C@@H](C)/C(=N\OC)[C@H](C)[C@H]2OC(=O)O[C@@]21C	1	≤ 0.008	≤ 0.008	32	≤ 0.008	0.25	0.5 (≈ 0.539 µM)	2	> 0.062	>8	32 (≈ 34.5 µM)	1	≤ 0.002	> 0.016	>8	> 8	>8	256	> 256	0.5 (≈ 0.539 µM)	MIC [20]: 0.031 µg/mL; MBC [21]: > 0.25 µg/mL; Selectivity ratio [22]: >8; MIC [23]: 0.125 µg/mL; Selectivity ratio [25]: 4; MIC [26]: 1 µg/mL; MBC [27]: > 8 µg/mL; Selectivity ratio [28]: >8
CC[C@H]1OC(=O)[C@H](C)[C@@H](O[C@H]2C[C@@](C)(OC)[C@@H](O)[C@H](C)O2)[C@H](C)[C@@H](O[C@@H]2O[C@H](C)C[C@H](N(C)C)[C@H]2O)[C@](C)(O)C[C@@H](C)CN(C)[C@H](C)[C@@H](O)[C@]1(C)O [AZITHROMYCIN]	32	0.062	0.25 (≈ 0.334 µM)	2	256	8	16 (≈ 21.4 µM)	2	> 256	–	8 (≈ 10.7 µM)	4	8	> 64	>8	32 (≈ 42.7 µM)	1	> 256	–	16 (≈ 21.4 µM)	Selectivity ratio [29]: 4; MIC [20]: > 256 µg/mL; MIC [23]: 16 µg/mL; Selectivity ratio [25]: 1; MIC [26]: 0.031 µg/mL; MBC [27]: 0.25 µg/mL (≈ 0.334 µM); Selectivity ratio [28]: 8
O=C(O)c1cn(C2CC2)c2cc(N3CCNCC3)c(F)cc2c1=O [CIPROFLOXACIN]	–	–	2 (≈ 6.04 µM)	–	–	–	4 (≈ 12.1 µM)	–	4 (≈ 12.1 µM)	–	0.004 to 0.008 (≈ 0.0121 to 0.0241 µM)	–	–	0.5 to 2 (≈ 1.51 to 6.04 µM)	–	> 256	–	–	> 256	2 (≈ 6.04 µM)	MBC [21]: > 1 µg/mL
